# Measured values: ChEMBL document CHEMBL3259555, “Aromatic diacylhydrazine derivatives as a new class of polo-like kinase 1 (PLK1) inhibitors” (Eur J Med Chem, 2014)
# What was measured:
# [1] = Cytotoxicity against macrophage (unknown origin) assessed as reduction in cell viability after 24 hrs by MTT assay; assay type: cell-based; conditions: macrophages (unknown origin)
# Procedure, shortened: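 Macrophages plated at 5×10⁵ cells per well with a range of compound concentrations and incubated 24 h at 37 °C, 5% CO₂. MTT (4 mg/mL stock) added for the final 4 h, plate centrifuged, supernatant removed, DMSO added, absorbance read at 570 nm. Triplicate wells per concentration, assay repeated three times; CC50 (50% viability reduction) given as mean ± SD.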
# [2] = cells; conditions: Homo sapiens, Cancer cell lines, 48 h
Structure (SMILES),CC50 at 24 h [1],IC50 [2]
O=C(/C=C/c1ccccc1F)NNC(=O)c1ccc2c(c1)OCCO2,302 µM,4.51 µM
O=C(/C=C/c1ccccc1Cl)NNC(=O)c1ccc2c(c1)OCCO2,285 µM,4.88 µM
O=C(/C=C/c1ccccc1Br)NNC(=O)c1ccc2c(c1)OCCO2,315 µM,2.11 µM
Cc1ccccc1/C=C/C(=O)NNC(=O)c1ccc2c(c1)OCCO2,268 µM,7.71 µM
COc1ccccc1/C=C/C(=O)NNC(=O)c1ccc2c(c1)OCCO2,312 µM,8.06 µM
O=C(/C=C/c1ccccc1[N+](=O)[O-])NNC(=O)c1ccc2c(c1)OCCO2,257 µM,0.89 µM
O=C(/C=C/c1cccc(F)c1)NNC(=O)c1ccc2c(c1)OCCO2,221 µM,4.11 µM
O=C(/C=C/c1cccc(Cl)c1)NNC(=O)c1ccc2c(c1)OCCO2,391 µM,3.56 µM
O=C(/C=C/c1cccc(Br)c1)NNC(=O)c1ccc2c(c1)OCCO2,351 µM,3.33 µM
Cc1cccc(/C=C/C(=O)NNC(=O)c2ccc3c(c2)OCCO3)c1,281 µM,2.89 µM
COc1cccc(/C=C/C(=O)NNC(=O)c2ccc3c(c2)OCCO3)c1,398 µM,0.17 µM
O=C(/C=C/c1cccc([N+](=O)[O-])c1)NNC(=O)c1ccc2c(c1)OCCO2,323 µM,1.56 µM
O=C(/C=C/c1ccc(F)cc1)NNC(=O)c1ccc2c(c1)OCCO2,319 µM,0.99 µM
O=C(/C=C/c1ccc(Cl)cc1)NNC(=O)c1ccc2c(c1)OCCO2,309 µM,1.13 µM
O=C(/C=C/c1ccc(Br)cc1)NNC(=O)c1ccc2c(c1)OCCO2,259 µM,2.33 µM
Cc1ccc(/C=C/C(=O)NNC(=O)c2ccc3c(c2)OCCO3)cc1,332 µM,1.05 µM
COc1ccc(/C=C/C(=O)NNC(=O)c2ccc3c(c2)OCCO3)cc1,319 µM,0.93 µM
O=C(/C=C/c1ccc([N+](=O)[O-])cc1)NNC(=O)c1ccc2c(c1)OCCO2,295 µM,0.61 µM
O=C(/C=C/c1ccccc1)NNC(=O)c1ccc2c(c1)OCCO2,312 µM,0.55 µM
